Activity calls are given as the source filed them. The rule behind the calls is not given here.
Key:
Cathepsin B = Cathepsin B (Rattus norvegicus, UniProt P00787); assay: Binding affinity to cathepsin B in crude rat liver homogenates using [125I]DCG-04 based competition protein labeling by SDS-PAGE method; assay type: tissue-based
Summary of the method: (§1)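 Rat liver lysate (50 µg protein in 50 mM sodium acetate, 2 mM DTT, 5 mM MgCl2, pH 5.5) was preincubated with compound from 50 mM DMSO stocks for 30 min at room temperature. [125I]DCG-04 (10^6 c.p.m.) was then added for 45 min at room temperature. Bands were resolved by SDS-PAGE, imaged and quantified, and IC50 was taken from the linear portion of the signal versus inhibitor concentration plot.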

[1] = biological target: T1, Pro-cathepsin H (Rattus norvegicus) (UniProt P00786); assay: Binding affinity to cathepsin H in crude rat liver homogenates using [125I]DCG-04 based competition protein labeling up to 50 uM by SDS-PAGE method; assay type: tissue-based; summary of the method: as §1
T1 sequence (whole entry): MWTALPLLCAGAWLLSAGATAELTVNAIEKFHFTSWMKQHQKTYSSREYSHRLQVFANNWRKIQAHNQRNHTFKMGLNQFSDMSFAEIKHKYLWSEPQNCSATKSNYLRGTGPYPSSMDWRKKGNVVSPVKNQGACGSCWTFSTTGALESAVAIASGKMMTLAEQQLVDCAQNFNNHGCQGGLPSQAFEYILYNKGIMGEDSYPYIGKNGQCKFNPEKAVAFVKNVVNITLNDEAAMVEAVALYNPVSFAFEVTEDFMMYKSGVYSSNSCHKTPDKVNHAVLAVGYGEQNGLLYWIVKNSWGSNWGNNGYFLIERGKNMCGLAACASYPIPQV

[2] = biological target: T2, Dipeptidyl peptidase 1 (Rattus norvegicus) (UniProt P80067); assay: Binding affinity to cathepsin C in crude rat liver homogenates using [125I]DCG-04 based competition protein labeling up to 50 uM by SDS-PAGE method; assay type: tissue-based; summary of the method: as §1
T2 sequence (whole entry): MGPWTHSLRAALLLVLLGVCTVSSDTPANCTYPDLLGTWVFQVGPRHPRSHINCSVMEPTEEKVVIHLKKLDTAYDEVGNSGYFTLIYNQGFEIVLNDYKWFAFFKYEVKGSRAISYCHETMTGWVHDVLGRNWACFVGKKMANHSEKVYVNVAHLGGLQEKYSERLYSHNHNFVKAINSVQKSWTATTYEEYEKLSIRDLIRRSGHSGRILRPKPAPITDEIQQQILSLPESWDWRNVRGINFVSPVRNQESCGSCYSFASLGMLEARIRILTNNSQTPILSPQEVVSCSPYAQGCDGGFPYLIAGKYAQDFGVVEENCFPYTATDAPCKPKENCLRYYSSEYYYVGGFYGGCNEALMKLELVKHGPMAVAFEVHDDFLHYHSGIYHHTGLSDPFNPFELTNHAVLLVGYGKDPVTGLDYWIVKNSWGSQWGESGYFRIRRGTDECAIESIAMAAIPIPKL

[3] = biological target: Cathepsin Z (Rattus norvegicus) (UniProt Q9R1T3); assay: Binding affinity to cathepsin Z in crude rat liver homogenates using [125I]DCG-04 based competition protein labeling up to 50 uM by SDS-PAGE method; assay type: tissue-based; summary of the method: as §1
[4] = biological target: T3, Cathepsin J (Rattus norvegicus) (UniProt Q63088); assay: Binding affinity to cathepsin J in crude rat liver homogenates using [125I]DCG-04 based competition protein labeling up to 50 uM by SDS-PAGE method; assay type: tissue-based; summary of the method: as §1
T3 sequence (whole entry): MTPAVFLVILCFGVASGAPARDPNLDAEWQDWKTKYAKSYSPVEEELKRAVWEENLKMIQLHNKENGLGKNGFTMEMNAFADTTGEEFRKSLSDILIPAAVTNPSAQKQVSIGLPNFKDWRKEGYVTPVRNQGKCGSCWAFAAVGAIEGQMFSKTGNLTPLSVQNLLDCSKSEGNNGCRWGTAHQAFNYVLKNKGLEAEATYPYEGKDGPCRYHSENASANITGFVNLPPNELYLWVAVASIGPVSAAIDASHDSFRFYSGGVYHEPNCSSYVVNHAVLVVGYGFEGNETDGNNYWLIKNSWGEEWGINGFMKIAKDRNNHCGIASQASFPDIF

Cathepsin J = biological target: T4, Cathepsin J (Rattus norvegicus, UniProt Q63088); assay: Binding affinity to cathepsin J in crude rat liver homogenates using [125I]DCG-04 based competition protein labeling by SDS-PAGE method; assay type: tissue-based; summary of the method: as §1
T4 sequence (Q63088 whole entry): T3 sequence (whole entry)

Pro-cathepsin H = biological target: T5, Pro-cathepsin H (Rattus norvegicus, UniProt P00786); assay: Binding affinity to cathepsin H in crude rat liver homogenates using [125I]DCG-04 based competition protein labeling by SDS-PAGE method; assay type: tissue-based; summary of the method: as §1
T5 sequence (P00786 whole entry): T1 sequence (whole entry)

Cathepsin Z = Cathepsin Z (Rattus norvegicus, UniProt Q9R1T3); assay: Binding affinity to cathepsin Z in crude rat liver homogenates using [125I]DCG-04 based competition protein labeling by SDS-PAGE method; assay type: tissue-based; summary of the method: as §1
Dipeptidyl peptidase 1 = biological target: T6, Dipeptidyl peptidase 1 (Rattus norvegicus, UniProt P80067); assay: Binding affinity to cathepsin C in crude rat liver homogenates using [125I]DCG-04 based competition protein labeling by SDS-PAGE method; assay type: tissue-based; summary of the method: as §1
T6 sequence (P80067 whole entry): T2 sequence (whole entry)

[5] = biological target: T7, Procathepsin L (Rattus norvegicus) (UniProt P07154); assay: Binding affinity to cathepsin L in crude rat liver homogenates assessed as protein labeling; assay type: tissue-based; conditions: tested as the 125I-labelled form
T7 sequence (whole entry): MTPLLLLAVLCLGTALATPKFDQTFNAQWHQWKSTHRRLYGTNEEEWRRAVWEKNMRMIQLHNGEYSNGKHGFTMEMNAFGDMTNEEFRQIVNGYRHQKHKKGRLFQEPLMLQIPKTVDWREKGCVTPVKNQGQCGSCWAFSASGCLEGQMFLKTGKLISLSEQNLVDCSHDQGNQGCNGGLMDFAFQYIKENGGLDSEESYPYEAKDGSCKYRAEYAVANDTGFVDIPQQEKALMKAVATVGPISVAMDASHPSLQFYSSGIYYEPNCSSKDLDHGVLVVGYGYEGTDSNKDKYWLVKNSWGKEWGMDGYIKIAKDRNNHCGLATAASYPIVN

[6] = biological target: Lys-gingipain (Porphyromonas gingivalis (strain ATCC 33277 / DSM 20709 / JCM 12257)) (UniProt B2RLK2); assay: Binding affinity to Lys-gingipain in total lcrude cell lysates of Porphyromonas gingivalis assessed as protein lebeling; conditions: tested as the 125I-labelled form
[7] = biological target: Arg-gingipain-1 proteinase (Porphyromonas gingivalis) (UniProt Q51816); assay: Binding affinity to Arg-gingipain in total lcrude cell lysates of Porphyromonas gingivalis assessed as protein lebeling; conditions: tested as the 125I-labelled form
[8] = biological target: Cathepsin B (Rattus norvegicus) (UniProt P00787); assay: Binding affinity to cathepsin B in crude rat liver homogenates using [125I]DCG-04 based competition protein labeling up to 50 uM by SDS-PAGE method; assay type: tissue-based; summary of the method: as §1

Structure (SMILES) | IC50 (Cathepsin B) | inhibition [3] | IC50 (Cathepsin J) | IC50 (Pro-cathepsin H) | IC50 (Dipeptidyl peptidase 1) | other results
Cc1cccc(C)c1C(=O)OCC(=O)CNC(=O)[C@H](Cc1ccccc1)NC(=O)OCc1ccccc1 | 0.12 µM | inactive |  |  |  | inhibition [1]: inactive; inhibition [2]: inactive; inhibition [4]: inactive
CC(=O)N[C@@H](CCCCNC(=O)CCCCC1SC[C@H]2NC(=O)N[C@@H]12)C(=O)N[C@@H](Cc1ccc(O)c(I)c1)C(=O)NCCCCCC(=O)NCC(=O)COC(=O)c1c(C)cccc1C (stereo partly specified) |  |  |  |  |  | Activity [5]: Active
CC(=O)N[C@@H](CCCCNC(=O)CCCCC1SC[C@H]2NC(=O)N[C@@H]12)C(=O)N[C@@H](Cc1ccc(O)c(I)c1)C(=O)NCCCCCC(=O)N[C@@H](CCCCN)C(=O)COC(=O)c1c(C)cccc1C (stereo partly specified) |  |  |  |  |  | Activity [6]: Active; Activity [7]: Active
COc1ccc(C(=O)OCC(=O)CNC(=O)[C@H](Cc2ccccc2)NC(=O)OCc2ccccc2)cc1 |  | inactive |  |  |  | inhibition [1]: inactive; inhibition [8]: inactive; inhibition [2]: inactive; inhibition [4]: inactive
CC(=O)N[C@@H](CCCCNC(=O)CCCCC1SC[C@H]2NC(=O)N[C@@H]12)C(=O)N[C@@H](Cc1ccc(O)c(I)c1)C(=O)NCCCCCC(=O)N[C@@H](CCCNC(=N)N)C(=O)COC(=O)c1c(C)cccc1C (stereo partly specified) |  |  |  |  |  | Activity [6]: Active; Activity [7]: Active
CC(=O)N[C@@H](Cc1ccc(O)cc1)C(=O)N[C@@H](Cc1ccccc1)C(=O)N[C@@H](CCCNC(=N)N)C(=O)COC(=O)c1c(C)cccc1C | 0.0073 µM |  | 3.6 µM | 12 µM | 3.6 µM | IC50 (Cathepsin Z): 4.7 µM
Cc1cccc(C)c1C(=O)OCC(=O)[C@H](CCCN=C(N)N)NC(=O)[C@H](Cc1ccccc1)NC(=O)OCc1ccccc1 | 0.015 µM |  |  |  |  | 
CC(=O)N[C@@H](CCCCNC(=O)CCCCC1SC[C@H]2NC(=O)N[C@@H]12)C(=O)N[C@@H](Cc1ccc(O)c(I)c1)C(=O)NCCCCCC(=O)N[C@@H](CC(C)C)C(=O)COC(=O)c1c(C)cccc1C (stereo partly specified) |  |  |  |  |  | Activity [5]: Active

Further lines, with some results ahead:

IC50 (Cathepsin B) | inhibition [3] | IC50 (Cathepsin J) | IC50 (Pro-cathepsin H) | IC50 (Dipeptidyl peptidase 1) | Structure (SMILES) | other results
0.22 µM |  | 6.4 µM | 7.9 µM | 6.4 µM | CC(=O)N[C@@H](Cc1ccc(O)cc1)C(=O)N[C@@H](Cc1ccccc1)C(=O)NCC(=O)COC(=O)c1c(C)cccc1C | IC50 (Cathepsin Z): 39 µM
0.92 µM | inactive | 49 µM | 7.9 µM | 49 µM | Cc1cccc(C)c1C(=O)OCC(=O)CNC(=O)[C@H](CC(C)C)NC(=O)OCc1ccccc1 | 
 | inactive |  |  |  | Cc1cccc(C)c1C(=O)OCC(=O)[C@H](CCCNC(=N)N)NC(=O)[C@H](Cc1ccccc1)NC(=O)OCc1ccccc1 | inhibition [1]: inactive; inhibition [2]: inactive; inhibition [4]: inactive
1.2 µM |  | 8.3 µM | 6.6 µM | 8.3 µM | COc1ccc(C(=O)ONC(=O)CNC(=O)[C@H](Cc2ccccc2)NC(=O)OCc2ccccc2)cc1 | IC50 (Cathepsin Z): 1.5 µM

Reference: ChEMBL document CHEMBL1221168, “Activity-based probes that target diverse cysteine protease families” (Nat Chem Biol, 2005)
